Source: ChEMBL document CHEMBL1128513, “(Aryloxy)methylsilane derivatives as new cholesterol biosynthesis inhibitors: synthesis and hypocholesterolemic activity of a new class of squalene epoxidase inhibitors” (J Med Chem, 1995)

Assays:
[1] = In vitro ability to inhibit cholesterol biosynthesis in HepG2 cells in culture from [14C]mevalonate.; type: functional, cell-based
Outline: (§1)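 Hep-G2 cells grown in DMEM with 10% fetal calf serum to subconfluence, then 48 h in DMEM plus 2% Ultroser G. Pretreated 1 h with compound or vehicle (DMSO 0.1%), then [14C]mevalonate (1 μCi/mL) for 4 h. Cells lysed in KOH and saponified in ethanolic KOH at 75 °C for 1 h. Nonsaponifiable lipids separated by TLC. IC50 derived from % [14C]cholesterol versus control cells.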

[2] = In vitro ability to inhibit cholesterol biosynthesis in HepG2 cells in culture from [14C]acetate; type: functional, cell-based
[3] = In vivo ability to inhibit cholesterol biosynthesis from [14C]acetate after a single oral administration in female rats.; type: functional; details: Rattus norvegicus
Outline: (§2)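 Female SD rats (60–80 g) kept 11 days on a reversed light cycle with free access to food and water. Single oral dose at 9:00 a.m., suspended in water with 2% DMSO and 5% Tween 80 (1 mL/100 g). [14C]acetate given i.p. at 80 μCi/kg 1 h later. Liver taken after a further 1 h, saponified, and [14C]cholesterol analysed by TLC against controls. Mean ED50 from at least two experiments.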

HepG2 [4] = assay: In vitro ability to inhibit cholesterol biosynthesis in HepG2 cells in culture from [14C]acetate.; type: functional, cell-based; details: Homo sapiens
HepG2 [5] = assay: In vitro ability to inhibit cholesterol biosynthesis in HepG2 cells in culture from [14C]mevalonate; type: functional, cell-based; details: Homo sapiens; outline: as §1
Rattus norvegicus = assay: In vivo ability to inhibit cholesterol biosynthesis from [14C]acetate after a single oral administration in female rats; type: functional; outline: as §2

SMILES	IC50 [1] [µM]	ED50 [3] [mg/kg]	also measured
CCN(CC#CC#CC(C)(C)OC)Cc1cccc(OC[Si](C)(C)c2ccccc2C)c1	0.29	1.8	IC50 (HepG2 [4]): 0.12 µM
CCN(C/C=C/C#CC(C)(C)C)Cc1cccc(OC[Si](C)(C)c2cccc(C)c2)c1	> 10	–	–
CCN(C/C=C/C#CC(C)(C)C)Cc1cccc(OC[Si](C)(C)Cc2ccccc2)c1	> 10	> 40	–
CCN(C/C=C/C#CC(C)(C)C)Cc1cccc(OC[Si](C)(C)c2ccc(SC)cc2)c1	> 10	–	–
CCN(C/C=C/C#CC(C)(C)C)Cc1cccc(OC[Si](C)(C)CCc2ccccc2)c1	> 10	–	–
CCN(C/C=C/C#CC(C)(C)C)Cc1cccc(OC[Si](C)(C)c2ccc(OC)cc2)c1	> 10	–	–
CCN(C/C=C/C#CC(C)(C)C)Cc1cccc(OCc2cc(-c3ccsc3)cs2)c1	–	–	IC50 (HepG2 [5]): 0.02 µM; ED50 (Rattus norvegicus): 2.5 mg/kg
CCN(C/C=C/C#CC(C)(C)C)Cc1cccc(OC[Si](C)(C)c2ccc(Cl)cc2)c1	> 10	> 40	–
CCN(C/C=C/C#CC(C)(C)C)Cc1cccc(OC[Si](C)(C)c2ccc(Br)cc2)c1	> 10	> 40	–

Now from value to compound, other results behind:

IC50 [1] [µM]	SMILES	ED50 [3] [mg/kg]	also measured
0.08	CCN(C/C=C/C#CC(C)(C)C)Cc1cccc(OC[Si](C)(C)c2ccccc2C#N)c1	7	IC50 [2]: 0.08 µM
1.32	C=Cc1ccc([Si](C)(C)COc2cccc(CN(CC)C/C=C/C#CC(C)(C)C)c2)cc1	> 40	–
10	CCN(C/C=C/C#CC(C)(C)C)Cc1cccc(OC[Si](C)(C)c2ccc(S)cc2)c1	–	–
0.12	CCN(C/C=C/C#CC(C)(C)C)Cc1cccc(OC[Si](C)(C)c2ccccc2C)c1	3.8	IC50 (HepG2 [4]): 0.15 µM
1	CCN(C/C=C/C#CC(C)(C)C)Cc1cccc(OC[Si](C)(C)c2ccc(C(N)=O)cc2)c1	–	–
5	CCN(C/C=C/C#CC(C)(C)C)Cc1cccc(OC[Si](C)(C)c2ccc(C)cc2)c1	–	–
5	CCN(C/C=C/C#CC(C)(C)C)Cc1cccc(OC[Si](C)(C)c2ccccc2OC)c1	> 40	–
0.06	CCN(C/C=C/C#CC(C)(C)C)Cc1cccc(OC[Si](C)(C)c2ccc(C#N)cc2)c1	> 40	IC50 (HepG2 [4]): 0.07 µM
0.78	CCN(CC#CC#CC(C)(C)C)Cc1cccc(OC[Si](C)(C)c2ccccc2C)c1	5	–
0.14	CCN(C/C=C/C#CC(C)(C)C)Cc1cccc(OC[Si](C)(C)c2ccc(C=O)cc2)c1	20	IC50 [2]: 0.15 µM
5	CCN(C/C=C/C#CC(C)(C)C)Cc1cccc(OC[Si](C)(C)c2ccc(F)cc2)c1	> 40	–
1.48	CCN(C/C=C/C#CC(C)(C)C)Cc1cccc(OC[Si](C)(C)c2ccccc2C(F)(F)F)c1	20	–
0.5	CCN(C/C=C/C#CC(C)(C)C)Cc1cccc(OC[Si](C)(C)c2ccccc2)c1	20	IC50 [2]: 0.8 µM
